# Measured values from ChEMBL document CHEMBL4033712, “Synthesis and biological evaluation of new C-12(α/β)-(N-) sulfamoyl-phenylamino-14-deoxy-andrographolide derivatives as potent anti-cancer agents” (Bioorg Med Chem Lett, 2017).
# Key:
# Format in all cases: functional
# [1] = test system: A549; test: Growth inhibition of human A549/ATCC cells incubated for 48 hrs by sulforhodamine B assay; conditions: A549, 48 h; for CC50: read-out: LC50 (the source's name)
# How it was run: (§1)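 NCI-60 five-dose screen at 0.01, 0.1, 1, 10 and 100 µM, 48 h incubation, sulforhodamine B end point. GI50 (50% decrease in net growth), TGI (total growth inhibition) and LC50 (net 50% loss of initial cells) taken from log concentration versus % growth inhibition curves.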
# [2] = test system: HOP-92; test: Growth inhibition of human HOP92 cells incubated for 48 hrs by sulforhodamine B assay; conditions: HOP-92, 48 h; for CC50: read-out: LC50 (the source's name); how it was run: as §1
# [3] = test system: NCI-H226; test: Growth inhibition of human NCI-H226 cells incubated for 48 hrs by sulforhodamine B assay; conditions: NCI-H226, 48 h; how it was run: as §1
# [4] = test system: NCI-H322M; test: Growth inhibition of human NCI-H322M cells incubated for 48 hrs by sulforhodamine B assay; conditions: for CC50: read-out: LC50 (the source's name); how it was run: as §1
# [5] = test system: NCI-H460; test: Growth inhibition of human NCI-H460 cells incubated for 48 hrs by sulforhodamine B assay; conditions: NCI-H460, 48 h; for CC50: read-out: LC50 (the source's name); how it was run: as §1
# [6] = test system: NCI-H522; test: Growth inhibition of human NCI-H522 cells incubated for 48 hrs by sulforhodamine B assay; conditions: NCI-H522, 48 h; for CC50: read-out: LC50 (the source's name); how it was run: as §1
# [7] = test system: HCC 2998; test: Growth inhibition of human HCC2998 cells incubated for 48 hrs by sulforhodamine B assay; conditions: HCC 2998, 48 h; for CC50: read-out: LC50 (the source's name); how it was run: as §1
# [8] = test system: HCT-15; test: Growth inhibition of human HCT15 cells incubated for 48 hrs by sulforhodamine B assay; conditions: HCT-15, 48 h; for CC50: read-out: LC50 (the source's name); how it was run: as §1
# [9] = test system: SF-295; test: Growth inhibition of human SF295 cells incubated for 48 hrs by sulforhodamine B assay; conditions: SF-295, 48 h; for CC50: read-out: LC50 (the source's name)
# How it was run: (§2)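 NCI 60 human tumour cell line panel, five-dose study at 0.01, 0.1, 1, 10 and 100 µM, 48 h incubation. Sulforhodamine B protein-binding dye end point. GI50 (50% decrease in net cell growth), TGI (total growth inhibition) and LC50 (net 50% loss of initial cells) read from log concentration versus % growth inhibition curves.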
# [10] = test system: SNB-19; test: Growth inhibition of human SNB19 cells incubated for 48 hrs by sulforhodamine B assay; conditions: SNB-19, 48 h; for CC50: read-out: LC50 (the source's name); how it was run: as §2
# [11] = test system: LOX IMVI; test: Growth inhibition of human LOXIMVI cells incubated for 48 hrs by sulforhodamine B assay; conditions: for CC50: read-out: LC50 (the source's name); how it was run: as §1
# [12] = test system: SK-MEL-2; test: Growth inhibition of human SK-MEL-2 cells incubated for 48 hrs by sulforhodamine B assay; conditions: SK-MEL-2, 48 h; for CC50: read-out: LC50 (the source's name); how it was run: as §2
# [13] = test system: UACC-257; test: Growth inhibition of human UACC257 cells incubated for 48 hrs by sulforhodamine B assay; conditions: UACC-257, 48 h; for CC50: read-out: LC50 (the source's name); how it was run: as §2
# [14] = test system: IGROV-1; test: Growth inhibition of human IGROV1 cells incubated for 48 hrs by sulforhodamine B assay; conditions: IGROV-1, 48 h; for CC50: read-out: LC50 (the source's name); how it was run: as §1
# [15] = test system: OVCAR-4; test: Growth inhibition of human OVCAR4 cells incubated for 48 hrs by sulforhodamine B assay; conditions: OVCAR-4, 48 h; how it was run: as §1
# [16] = test system: OVCAR-8; test: Growth inhibition of human OVCAR8 cells incubated for 48 hrs by sulforhodamine B assay; conditions: OVCAR-8, 48 h; how it was run: as §1
# [17] = test system: NCI/ADR-RES; test: Growth inhibition of human NCI/ADR-RES cells incubated for 48 hrs by sulforhodamine B assay; how it was run: as §1
# [18] = test system: SK-OV-3; test: Growth inhibition of human SKOV3 cells incubated for 48 hrs by sulforhodamine B assay; conditions: SK-OV-3, 48 h; for CC50: read-out: LC50 (the source's name); how it was run: as §2
# [19] = test system: A498; test: Growth inhibition of human A498 cells incubated for 48 hrs by sulforhodamine B assay; conditions: A498, 48 h; how it was run: as §1
# [20] = test system: SN12C; test: Growth inhibition of human SN12C cells incubated for 48 hrs by sulforhodamine B assay; conditions: for CC50: read-out: LC50 (the source's name); how it was run: as §2
# [21] = test system: TK-10; test: Growth inhibition of human TK10 cells incubated for 48 hrs by sulforhodamine B assay; conditions: TK-10, 48 h; for CC50: read-out: LC50 (the source's name); how it was run: as §2
# [22] = test system: DU-145; test: Growth inhibition of human DU145 cells incubated for 48 hrs by sulforhodamine B assay; conditions: DU-145, 48 h; for CC50: read-out: LC50 (the source's name); how it was run: as §1
# [23] = test system: MDA-MB-231; test: Growth inhibition of human MDA-MB-231 cells incubated for 48 hrs by sulforhodamine B assay; conditions: MDA-MB-231, 48 h; how it was run: as §1
# [24] = test system: Hs-578T; test: Growth inhibition of human Hs 578T cells incubated for 48 hrs by sulforhodamine B assay; how it was run: as §1
# [25] = test system: T47D; test: Growth inhibition of human T47D cells incubated for 48 hrs by sulforhodamine B assay; conditions: for CC50: read-out: LC50 (the source's name); how it was run: as §2
# [26] = test system: MDA-MB-468; test: Growth inhibition of human MDA-MB-468 cells incubated for 48 hrs by sulforhodamine B assay; conditions: MDA-MB-468, 48 h; for CC50: read-out: LC50 (the source's name); how it was run: as §1
# [27] = test system: SNB-19; test: Anticancer activity against human SNB19 cells assessed as cell growth at 10 uM after 48 hrs by sulforhodamine B assay relative to control; conditions: SNB-19, 48 h, read-out: Activity
# How it was run: (§3)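 Single-dose NCI-60 panel screen: compound added at 10 µM and the culture incubated 48 h. The end point was read by protein staining with sulforhodamine B. The value is percent growth of treated cells relative to untreated control cells, reported as a mean graph across the panel.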
# [28] = test system: SF-539; test: Anticancer activity against human SF539 cells assessed as cell growth at 10 uM after 48 hrs by sulforhodamine B assay relative to control; conditions: SF-539, 48 h, read-out: Activity; how it was run: as §3
structure (smiles),measurement,setting,value
C=C1CC[C@@H]2[C@](C)(COC(C)=O)[C@H](OC(C)=O)CC[C@@]2(C)[C@H]1CC(Nc1ccc(S(=O)(=O)Nc2ccc(Cl)nn2)cc1)C1=CCOC1=O (stereo partly specified),GI50,[1],2.96 µM
same,TGI,[1],10.7 µM
same,CC50,[1],40.9 µM
same,GI50,[2],2700 nM
same,TGI,[2],7.89 µM
same,CC50,[2],27.5 µM
same,GI50,[3],1670 nM
same,TGI,[3],3.3 µM
same,GI50,[4],2.97 µM
same,TGI,[4],11.6 µM
same,CC50,[4],36.1 µM
same,GI50,[5],2030 nM
same,TGI,[5],4.31 µM
same,CC50,[5],9.15 µM
same,GI50,[6],750 nM
same,TGI,[6],2100 nM
same,CC50,[6],4.82 µM
same,GI50,[7],1840 nM
same,TGI,[7],3.86 µM
same,CC50,[7],8.08 µM
same,GI50,[8],880 nM
same,TGI,[8],2.3 µM
same,CC50,[8],5.51 µM
same,GI50,[9],3.28 µM
same,TGI,[9],12.6 µM
same,CC50,[9],35.6 µM
same,GI50,[10],1910 nM
same,TGI,[10],3.91 µM
same,CC50,[10],8 µM
same,GI50,[11],290 nM
same,TGI,[11],1190 nM
same,CC50,[11],4.17 µM
same,GI50,[12],1770 nM
same,TGI,[12],3.99 µM
same,CC50,[12],8.97 µM
same,GI50,[13],1670 nM
same,TGI,[13],3.89 µM
same,CC50,[13],9.03 µM
same,GI50,[14],2080 nM
same,TGI,[14],5 µM
same,CC50,[14],18.3 µM
same,GI50,[15],1470 nM
same,LC50,[15],6.82 µM
same,TGI,[15],3.17 µM
same,GI50,[16],1350 nM
same,TGI,[16],3.43 µM
same,GI50,[17],1870 nM
same,LC50 (concentration giving net 50% loss of initial cells),[17],> 100 µM
same,TGI,[17],6.2 µM
same,GI50,[18],4.05 µM
same,TGI,[18],12.3 µM
same,CC50,[18],35 µM
same,GI50,[19],1.4 µM
same,LC50 (concentration giving net 50% loss of initial cells),[19],15.6 µM
same,TGI,[19],4.26 µM
same,GI50,[20],1250 nM
same,TGI,[20],3.66 µM
same,CC50,[20],12.7 µM
same,GI50,[21],2130 nM
same,TGI,[21],4.19 µM
same,CC50,[21],8.25 µM
same,GI50,[22],1700 nM
same,TGI,[22],3.45 µM
same,CC50,[22],7.02 µM
same,GI50,[23],1900 nM
same,LC50 (concentration giving net 50% loss of initial cells),[23],8.27 µM
same,TGI,[23],3.96 µM
same,GI50,[24],6.17 µM
same,LC50,[24],> 100 µM
same,TGI,[24],> 100 µM
same,GI50,[25],1510 nM
same,TGI,[25],4.25 µM
same,CC50,[25],> 100 µM
same,GI50,[26],1320 nM
same,TGI,[26],3.37 µM
same,CC50,[26],8.62 µM
same,growth at 10 µM,[27],76%
C=C1CC[C@@H]2[C@](C)(COC(C)=O)[C@H](OC(C)=O)CC[C@@]2(C)[C@H]1CC(Nc1ccc(S(=O)(=O)Nc2nc(C)cc(C)n2)cc1)C1=CCOC1=O (stereo partly specified),growth at 10 µM,[27],100%
C=C1CC[C@@H]2[C@](C)(COC(C)=O)[C@H](OC(C)=O)CC[C@@]2(C)[C@H]1CC(Nc1ccc(S(=O)(=O)Nc2cc(C)on2)cc1)C1=CCOC1=O (stereo partly specified),GI50,[1],4.75 µM
same,TGI,[1],15.4 µM
same,CC50,[1],42.2 µM
same,GI50,[2],3070 nM
same,TGI,[2],8 µM
same,CC50,[2],28 µM
same,GI50,[3],1810 nM
same,TGI,[3],3.85 µM
same,GI50,[4],4.68 µM
same,TGI,[4],16.1 µM
same,CC50,[4],44.6 µM
same,GI50,[5],2350 nM
same,TGI,[5],5.7 µM
same,CC50,[5],27.7 µM
same,GI50,[6],1040 nM
same,TGI,[6],2420 nM
same,CC50,[6],5.61 µM
same,GI50,[7],2140 nM
same,TGI,[7],4.05 µM
same,CC50,[7],7.64 µM
same,GI50,[8],1500 nM
same,TGI,[8],3.83 µM
same,CC50,[8],9.74 µM
same,GI50,[9],8.13 µM
same,TGI,[9],21 µM
same,CC50,[9],47.7 µM
same,GI50,[10],3120 nM
same,TGI,[10],12.2 µM
same,CC50,[10],46.4 µM
same,GI50,[11],1180 nM
same,TGI,[11],2540 nM
same,CC50,[11],5.46 µM
same,GI50,[12],2040 nM
same,TGI,[12],4.4 µM
same,CC50,[12],9.49 µM
same,GI50,[13],2950 nM
same,TGI,[13],6.19 µM
same,CC50,[13],18.7 µM
same,GI50,[14],2360 nM
same,TGI,[14],6.51 µM
same,CC50,[14],76.2 µM
same,GI50,[15],2910 nM
same,LC50,[15],35.1 µM
same,TGI,[15],10.5 µM
same,GI50,[16],1880 nM
same,TGI,[16],4.3 µM
same,CC50,[16]; read-out: LC50 (the source's name),9.83 µM
same,GI50,[17],2410 nM
same,LC50 (concentration giving net 50% loss of initial cells),[17],> 100 µM
same,TGI,[17],12 µM
same,GI50,[18],11 µM
same,TGI,[18],23.1 µM
same,CC50,[18],48.6 µM
same,GI50,[19],7.69 µM
same,LC50 (concentration giving net 50% loss of initial cells),[19],45 µM
same,TGI,[19],20.3 µM
same,GI50,[20],1730 nM
same,TGI,[20],4.52 µM
same,CC50,[20],20.7 µM
same,GI50,[21],3040 nM
same,TGI,[21],7.11 µM
same,CC50,[21],23.8 µM
same,GI50,[22],2430 nM
same,TGI,[22],6.53 µM
same,CC50,[22],23 µM
same,GI50,[23],2220 nM
same,LC50 (concentration giving net 50% loss of initial cells),[23],17.1 µM
same,TGI,[23],5.11 µM
same,GI50,[24],3.92 µM
same,LC50,[24],> 100 µM
same,TGI,[24],26.7 µM
same,GI50,[25],2800 nM
same,TGI,[25],7.37 µM
same,CC50,[25],> 100 µM
same,GI50,[26],1490 nM
same,TGI,[26],3.29 µM
same,CC50,[26],7.27 µM
same,growth at 10 µM,[28],6.3%
